Measured values taken from ChEMBL document CHEMBL1155834, “Antimicrobial diterpenes from Trigonostemon chinensis” (2008).
Converted amounts (≈) assume the structure as drawn. One block for each compound: values may come before it.

Columns and labels:
Type in all cases: functional
Bacillus subtilis = assay: Antibacterial activity against Bacillus subtilis CMCC 63501 after 18 hrs
In short: (§1)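 Broth dilution in Mueller Hinton broth, compounds dissolved in DMSO. Cells incubated aerobically with compound at 37 °C for 18 h, with DMSO-only blank cultures. MIC is the lowest concentration giving complete inhibition of visible growth.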

Helicobacter pylori [1] = assay: Antibacterial activity against metronidazole-resistant Helicobacter pylori ATCC 43504 after 96 hrs; conditions: ATCC 43504, 96 h
In short: (§2)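 Agar plates inoculated with H. pylori cells suspended in saline at 10^8 cfu/mL, incubated 37 °C for 96 h microaerobically (5% O2, 10% CO2, 85% N2) alongside blank and positive controls. Triplicate tests.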

Candida albicans = assay: Antifungal activity against Candida albicans after 48 hrs
In short: (§3)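 Fungi grown in Sabouraud dextrose broth with compound at 37 °C for 48 h. MIC is the lowest concentration completely inhibiting visible growth.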

Nannizzia gypsea = assay: Antifungal activity against Microsporum gypseum after 48 hrs; in short: as §3
Staphylococcus aureus = assay: Antibacterial activity against Staphylococcus aureus ATCC 25923 after 18 hrs; conditions: ATCC 25923, 18 h; in short: as §1
Pseudomonas aeruginosa = assay: Antibacterial activity against Pseudomonas aeruginosa after 18 hrs; in short: as §1
Helicobacter pylori [2] = assay: Antibacterial activity against Helicobacter pylori SS1 after 96 hrs; conditions: SS1, 96 h; in short: as §2
Shigella flexneri = assay: Antibacterial activity against Shigella flexneri after 18 hrs; in short: as §1
[3] = system: Staphylococcus epidermidis; assay: Antibacterial activity against Staphylococcus epidermidis ATCC 12228 after 18 hrs; conditions: ATCC 12228, 18 h; in short: as §1
Escherichia coli = assay: Antibacterial activity against Escherichia coli after 18 hrs; in short: as §1
Micrococcus luteus = assay: Antibacterial activity against Micrococcus luteus ATCC 9341 after 18 hrs; conditions: ATCC 9341, 18 h; in short: as §1

Compound: C=CC1=C(C)C(=O)C=C2[C@]13O[C@H]3C[C@H](C(=C)C)[C@@]2(C)CCC(=O)OC [TRIGONOCHINENE D]
MIC (Bacillus subtilis): > 50 µg/mL | MIC (Helicobacter pylori [1]): 50 µg/mL (≈ 146 µM) | MIC (Candida albicans): > 50 µg/mL | MIC (Nannizzia gypsea): > 50 µg/mL | MIC (Staphylococcus aureus): > 50 µg/mL | MIC (Pseudomonas aeruginosa): > 50 µg/mL | MIC (Helicobacter pylori [2]): 25 µg/mL (≈ 73 µM) | MIC (Shigella flexneri): > 50 µg/mL | MIC [3]: > 50 µg/mL | MIC (Escherichia coli): > 50 µg/mL | MIC (Micrococcus luteus): > 50 µg/mL

Compound: Cc1ncc([N+](=O)[O-])n1CCO [METRONIDAZOLE]
MIC (Helicobacter pylori [1]): 128 µg/mL (≈ 748 µM) | MIC (Helicobacter pylori [2]): 0.5 µg/mL (≈ 2.92 µM)

Compound: C=CC1=C(C)C(=O)C=C2[C@@]1(O)CC[C@H](C(=C)C)[C@@]2(C)CCC(=O)OC [TRIGONOCHINENE A]
MIC (Bacillus subtilis): > 50 µg/mL | MIC (Helicobacter pylori [1]): 50 µg/mL (≈ 145 µM) | MIC (Candida albicans): > 50 µg/mL | MIC (Nannizzia gypsea): > 50 µg/mL | MIC (Staphylococcus aureus): > 50 µg/mL | MIC (Pseudomonas aeruginosa): > 50 µg/mL | MIC (Helicobacter pylori [2]): 25 µg/mL (≈ 72.6 µM) | MIC (Shigella flexneri): > 50 µg/mL | MIC [3]: > 50 µg/mL | MIC (Escherichia coli): > 50 µg/mL | MIC (Micrococcus luteus): > 50 µg/mL

Compound: C=CC1=C(C)C(=O)C=C2[C@]1(O)CC[C@H](C(=C)C)[C@@]2(C)CCC(=O)OC [TRIGONOCHINENE B]
MIC (Bacillus subtilis): > 50 µg/mL | MIC (Helicobacter pylori [1]): 25 µg/mL (≈ 72.6 µM) | MIC (Candida albicans): > 50 µg/mL | MIC (Nannizzia gypsea): > 50 µg/mL | MIC (Staphylococcus aureus): > 50 µg/mL | MIC (Pseudomonas aeruginosa): > 50 µg/mL | MIC (Helicobacter pylori [2]): 12.5 µg/mL (≈ 36.3 µM) | MIC (Shigella flexneri): > 50 µg/mL | MIC [3]: > 50 µg/mL | MIC (Escherichia coli): > 50 µg/mL | MIC (Micrococcus luteus): > 50 µg/mL

MIC (Candida albicans): 6.25 µg/mL (≈ 14.5 µM) | MIC (Nannizzia gypsea): 12.5 µg/mL (≈ 28.9 µM)
Compound: COC(=O)C1=CC[C@@]23CC[C@@H]([C@@](C)(/C=C/C=C(\C)C(=O)O)OC2=O)[C@@]3(OC(C)=O)CC1 [PSEUDOLARIC ACID B]

Compound: COc1cc2c(cc(OC)c3cc(C)c(O)cc32)c(C)c1O [TRIGONOCHINENE E]
MIC (Bacillus subtilis): > 50 µg/mL | MIC (Helicobacter pylori [1]): > 50 µg/mL | MIC (Candida albicans): 12.5 µg/mL (≈ 41.9 µM) | MIC (Nannizzia gypsea): 6.25 µg/mL (≈ 20.9 µM) | MIC (Staphylococcus aureus): 6.25 µg/mL (≈ 20.9 µM) | MIC (Pseudomonas aeruginosa): > 50 µg/mL | MIC (Helicobacter pylori [2]): 25 µg/mL (≈ 83.8 µM) | MIC (Shigella flexneri): > 50 µg/mL | MIC [3]: 6.25 µg/mL (≈ 20.9 µM) | MIC (Escherichia coli): > 50 µg/mL | MIC (Micrococcus luteus): 12.5 µg/mL (≈ 41.9 µM)

MIC (Bacillus subtilis): 12.5 µg/mL (≈ 46.9 µM) | MIC (Staphylococcus aureus): 12.5 µg/mL (≈ 46.9 µM) | MIC (Pseudomonas aeruginosa): > 50 µg/mL | MIC (Shigella flexneri): > 50 µg/mL | MIC [3]: 6.25 µg/mL (≈ 23.5 µM) | MIC (Escherichia coli): > 50 µg/mL | MIC (Micrococcus luteus): 6.25 µg/mL (≈ 23.5 µM)
Compound: C=CCc1ccc(O)c(-c2cc(CC=C)ccc2O)c1 [MAGNOLOL]

Compound: C=Cc1c(C)c(O)cc2c1CC[C@H](C(=C)C)[C@@]2(C)CCC(=O)O
MIC (Bacillus subtilis): > 50 µg/mL | MIC (Helicobacter pylori [1]): > 50 µg/mL | MIC (Candida albicans): > 50 µg/mL | MIC (Nannizzia gypsea): > 50 µg/mL | MIC (Staphylococcus aureus): > 50 µg/mL | MIC (Pseudomonas aeruginosa): > 50 µg/mL | MIC (Helicobacter pylori [2]): 25 µg/mL (≈ 79.5 µM) | MIC (Shigella flexneri): > 50 µg/mL | MIC [3]: > 50 µg/mL | MIC (Escherichia coli): > 50 µg/mL | MIC (Micrococcus luteus): > 50 µg/mL

Compound: C=Cc1c(C)c(O)cc2c1CC[C@H](C(=C)C)[C@@]2(C)CCC(=O)OC
MIC (Bacillus subtilis): 3.12 µg/mL (≈ 9.5 µM) | MIC (Helicobacter pylori [1]): 50 µg/mL (≈ 152 µM) | MIC (Candida albicans): > 50 µg/mL | MIC (Nannizzia gypsea): 50 µg/mL (≈ 152 µM) | MIC (Staphylococcus aureus): 12.5 µg/mL (≈ 38.1 µM) | MIC (Pseudomonas aeruginosa): > 50 µg/mL | MIC (Helicobacter pylori [2]): 25 µg/mL (≈ 76.1 µM) | MIC (Shigella flexneri): > 50 µg/mL | MIC [3]: 6.25 µg/mL (≈ 19 µM) | MIC (Escherichia coli): > 50 µg/mL | MIC (Micrococcus luteus): 6.25 µg/mL (≈ 19 µM)

Compound: C=CC1=C(C)C(=O)C=C2[C@]1(OO)CC[C@H](C(=C)C)[C@@]2(C)CCC(=O)OC [TRIGONOCHINENE C]
MIC (Bacillus subtilis): 12.5 µg/mL (≈ 34.7 µM) | MIC (Helicobacter pylori [1]): 50 µg/mL (≈ 139 µM) | MIC (Candida albicans): > 50 µg/mL | MIC (Nannizzia gypsea): > 50 µg/mL | MIC (Staphylococcus aureus): 50 µg/mL (≈ 139 µM) | MIC (Pseudomonas aeruginosa): > 50 µg/mL | MIC (Helicobacter pylori [2]): 50 µg/mL (≈ 139 µM) | MIC (Shigella flexneri): > 50 µg/mL | MIC [3]: 25 µg/mL (≈ 69.4 µM) | MIC (Escherichia coli): > 50 µg/mL | MIC (Micrococcus luteus): 12.5 µg/mL (≈ 34.7 µM)
